Among the data in PubChem BioAssay are viability, differential viability (reversal) and inhibition values, retold here.

The structures appear in SMILES notation. Calls of active or inactive are those of the source.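 How the source made its calls, unless noted: active means viability loss from added drug above about 55%, and viability with drug at most 40%, in both replicates (limit read from the data, passing the limit was not always enough); inconclusive means both conditions met in only one replicate; inactive means neither replicate meets both conditions.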

As usually defined, the viability is a read-out of living cells in per cent, often relative to untreated cells. The term inhibition denotes the drop in the measured response relative to a control, in per cent.

Assay [1] in a line: HUVEC growth inhibition – cell-based, human, primary screen (AID 575;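 active means viability at or below 30% in both replicate assays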;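 further: 100% = median of untreated cell wells with 0.1% DMSO on each plate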). The following applies: HUVEC proliferation, CellTiter-Glo luminescence, 72 h; at 10 µM; stronger effect = lower value. A digest of the protocol: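 Assay system: primary human umbilical vein endothelial cells / Buffer or medium: endothelial basal medium with 2% FBS plus growth supplements / Compound dosing: one dose, 10 µM final, 0.1% DMSO / Timing: 72 h treatment at 37 °C / Signal: CTG luminescence / Benchmarks: 32 DMSO-only cell-control wells (high), 32 MePR drug-control wells (low) per plate / Plate: collagen-coated 384-well format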
For orientation: ATP-based viability assays read luminescence as a measure of living cells.

Assay [2] can be described thus: H69AR cell proliferation blockers – human, duplicate replicates, primary screen (AID 580;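 active means viability at or under a set limit in both replicates, limit being median viability minus 3 SD, cut at about 48% in these data, passing the limit was not always enough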;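 further: 100% = mean luminescence of untreated wells and 0% = no signal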). The following applies: H69AR lung tumor cells viability, ATP luminescence, 72 h; at 10 µM; stronger effect = lower value.
Assay [3] is described as follows: MRP1 drug-resistance reversers in H69AR cells – cell-based, doxorubicin co-treatment, pilot screen (AID 601). To be noted: CellTiter-Glo, 72 h, at 10 µM; for differential viability (reversal): stronger effect = higher value.
Assay [4] is described as follows: yeast transport mutant growth inhibition pilot in 384-well plates, post-Golgi transport modulator project (AID 636; in the data active means inhibition above about 31%). The following applies: absorbance 615 nm, about 18 h, stronger effect = higher value.
Assay [5] can be described thus: growth suppression of yeast trafficking mutant, preliminary HTS, modulators of trafficking downstream of Golgi apparatus project, 1536-format plate, OD 615 nm (AID 637; in the data active means inhibition above about 30%). To be noted: yeast transport mutant growth, absorbance 615 nm, 18 h; stronger effect = higher value.
Setting [6] is: H69AR cells + 2 uM doxorubicin, measured here: viability with 2 uM doxorubicin, stronger effect = lower value.
Where [7] appears, read: H69AR cells, compound alone cytotoxicity.

For `CN1CCN(C(=O)c2ccccc2N(Cc2ccccc2)S(C)(=O)=O)CC1`, the viability in assay [1] is 93.3% (inactive); in assay [2], 91.6% (inactive); in assay [3] (setting [6]), 84.9%; in assay [3] (setting [7]) it was 91.6%. Besides, the differential viability (reversal) in assay [3] (H69AR cells + 2 uM doxorubicin) is 6.72% (inactive). The inhibition in assay [4] is -6.1% (inactive); in assay [5], -6.35% (inactive).
Take `C/C(Cl)=C\Cn1c(Nc2ccc(C)cc2)nc2c1c(=O)n(C)c(=O)n2C`: the viability in assay [1] is 77.5% (inactive); in assay [2] it was 72.1% (inactive); in assay [3] (setting [6]) it was 83.2%; in assay [3] (setting [7]) it was 72.1%. The differential viability (reversal) in assay [3] (H69AR cells + 2 uM doxorubicin) was -11.2% (inactive). Further, the inhibition in assay [4] was -1.04% (inactive); in assay [5], 1.75% (inactive).
Regarding `CC(NC(=O)OCc1ccccc1)C(=O)N1CC(O)CC1C(=O)O` (stereo not given), the viability in assay [1] is 82.5% (inactive); in assay [2], 98.5% (inactive); in assay [3] (setting [6]), 81%; in assay [3] (setting [7]) it was 98.5%. In addition, the differential viability (reversal) in assay [3] (H69AR cells + 2 uM doxorubicin) is 17.6% (inactive). The inhibition is -0.39% (inactive) in assay [4] and -1.59% (inactive) in assay [5].
Regarding `Cn1c(COc2ccccc2)nnc1SCC(=O)Nc1ccc(N2CCOCC2)c(Cl)c1`, the viability was 94.4% (inactive) in assay [1], 94.4% (inactive) in assay [2], 82.8% in assay [3] (setting [6]) and 94.4% in assay [3] (setting [7]). In addition, the differential viability (reversal) in assay [3] (H69AR cells + 2 uM doxorubicin) was 11.6% (inactive). In addition, the inhibition in assay [4] is -7.37% (inactive); in assay [5], -0.48% (inactive).
For `CCOC(=O)CSC1=Nc2ccccc2C2=NC(CC(=O)NCc3cccs3)C(=O)N12` (stereo not given), the viability in assay [1] is 81.9% (inactive); in assay [2] it was 91.7% (inactive); in assay [3] (setting [6]) it was 86%; in assay [3] (setting [7]), 91.7%. Besides, the differential viability (reversal) in assay [3] (H69AR cells + 2 uM doxorubicin) was 5.7% (inactive). The values for the inhibition in assay [4] and in assay [5] were -6.75% (inactive) and -5.56% (inactive), respectively.
For `CCN(CC(=O)NC(=O)NCc1ccco1)Cc1nc2ccccc2c(=O)[nH]1`, the viability in assay [1] is 86.5% (inactive); in assay [2], 79.7% (inactive); in assay [3] (setting [6]), 77.3%; in assay [3] (setting [7]) it was 79.7%. In assay [3] (H69AR cells + 2 uM doxorubicin), the differential viability (reversal) was 2.42% (inactive). Also, the inhibition in assay [4] was -0.78% (inactive); in assay [5], 1.43% (inactive).
`CSc1ccccc1NC(=O)CN(Cc1ccccc1)S(C)(=O)=O`: the viability was 82.7% (inactive) in assay [1], 93.1% (inactive) in assay [2], 85.2% in assay [3] (setting [6]) and 93.1% in assay [3] (setting [7]). In addition, the differential viability (reversal) in assay [3] (H69AR cells + 2 uM doxorubicin) is 7.95% (inactive). For the same molecule, the inhibition in assay [4] was -0.78% (inactive); in assay [5], 10.6% (inactive).
For the molecule `CCCc1nc2ccccc2c2nc(N)nn12`, the viability was 99.8% (inactive) in assay [1], 94.1% (inactive) in assay [2], 81.8% in assay [3] (setting [6]) and 94.1% in assay [3] (setting [7]). In addition, the differential viability (reversal) in assay [3] (H69AR cells + 2 uM doxorubicin) is 12.3% (inactive). Also, the figures for the inhibition in assay [4] and in assay [5] were -5.26% (inactive) and 0.95% (inactive), respectively.
For `CCOCCCNC(=O)C1CCCN(S(=O)(=O)CC)C1` (stereo not given), the viability in assay [1] was 115% (inactive); in assay [2], 94.5% (inactive); in assay [3] (setting [6]) it was 97.6%; in assay [3] (setting [7]) it was 94.5%. In assay [3] (H69AR cells + 2 uM doxorubicin), the differential viability (reversal) was -3.11% (inactive). Besides, the inhibition is -6.53% (inactive) in assay [4] and 2.06% (inactive) in assay [5].
In the case of `COc1ccc(OC)c(-c2nc3c(C)n[nH]c(=O)c3[nH]2)c1`, the viability in assay [1] is 79.1% (inactive); in assay [2], 69.5% (inactive); in assay [3] (setting [6]), 90.7%; in assay [3] (setting [7]), 69.5%. Moreover, the differential viability (reversal) in assay [3] (H69AR cells + 2 uM doxorubicin) was -21.3% (inactive). Moreover, the inhibition was -6.13% (inactive) in assay [4] and -0.95% (inactive) in assay [5].
As to `COc1cccc(Nc2nc(=O)[nH]nc2C)c1`, the viability was 75.7% (inactive) in assay [1], 87.3% (inactive) in assay [2], 76.4% in assay [3] (setting [6]) and 87.3% in assay [3] (setting [7]). For the same molecule, the differential viability (reversal) in assay [3] (H69AR cells + 2 uM doxorubicin) was 10.9% (inactive). Moreover, the inhibition in assay [4] is -2.08% (inactive); in assay [5], 8.57% (inactive).
On to `CC1CCN(C(=O)c2cc(-c3ccc(Cl)c(Cl)c3)on2)CC1`, for which the viability in assay [1] is 77.1% (inactive); in assay [2], 90.7% (inactive); in assay [3] (setting [6]) it was 80.2%; in assay [3] (setting [7]), 90.7%. For the same molecule, the differential viability (reversal) in assay [3] (H69AR cells + 2 uM doxorubicin) is 10.5% (inactive). The figures for the inhibition in assay [4] and in assay [5] were -2.11% (inactive) and 0.95% (inactive), respectively.
As for `COC(=O)c1cccc(NC(=O)CSc2nnc(COc3ccccc3)n2C)c1`, the viability in assay [1] was 102% (inactive); in assay [2] it was 101% (inactive); in assay [3] (setting [6]) it was 87%; in assay [3] (setting [7]), 101%. Also, in assay [3] (H69AR cells + 2 uM doxorubicin), the differential viability (reversal) was 13.7% (inactive). Moreover, the inhibition in assay [4] was -4.27% (inactive); in assay [5] it was 2.22% (inactive).
Consider `N#CC1=C(SCc2ccccc2)NC(=O)C(C#N)C12CCCC2` (stereo not given), for which the viability is 72.7% (inactive) in assay [1], 83.1% (inactive) in assay [2], 92.9% in assay [3] (setting [6]) and 83.1% in assay [3] (setting [7]). The differential viability (reversal) in assay [3] (H69AR cells + 2 uM doxorubicin) is -9.75% (inactive). Also, the figures for the inhibition in assay [4] and in assay [5] were -5% (inactive) and 1.9% (inactive), respectively.
As for `Cn1c(=O)c(=O)n(C)c2cc(S(=O)(=O)Nc3ccc4c(c3)OCCO4)ccc21`, the viability in assay [1] is 99.5% (inactive); in assay [2], 94.9% (inactive); in assay [3] (setting [6]), 88.2%; in assay [3] (setting [7]) it was 94.9%. For the same molecule, the differential viability (reversal) in assay [3] (H69AR cells + 2 uM doxorubicin) was 6.65% (inactive). The inhibition was -0.67% (inactive) in assay [4] and 8.41% (inactive) in assay [5].
Consider `CC1(C)NC(=O)N(CC(O)CN2CCCCC2)C1=O` (stereo not given), for which the viability was 105% (inactive) in assay [1], 93.1% (inactive) in assay [2], 96% in assay [3] (setting [6]) and 93.1% in assay [3] (setting [7]). Also, the differential viability (reversal) in assay [3] (H69AR cells + 2 uM doxorubicin) was -2.85% (inactive). Further, the results for the inhibition in assay [4] and in assay [5] were -3.73% (inactive) and -4.92% (inactive), respectively.
Turning to `CCCOc1ccc(C2C(C(=O)c3ccc(C)o3)=C(O)C(=O)N2Cc2cccnc2)cc1` (stereo not given), the viability in assay [1] was 110% (inactive); in assay [2], 97.8% (inactive); in assay [3] (setting [6]), 94%; in assay [3] (setting [7]) it was 97.8%. Besides, the differential viability (reversal) in assay [3] (H69AR cells + 2 uM doxorubicin) was 3.76% (inactive). Moreover, the values for the inhibition in assay [4] and in assay [5] were -5.79% (inactive) and 1.75% (inactive), respectively.
Regarding `Nc1c(C(=O)NCCN2CCOCC2)c2nc3ccccc3nc2n1-c1ccc2c(c1)OCO2`, the viability in assay [1] is 51.9% (inactive); in assay [2], 18.1% (active); in assay [3] (setting [6]), 26.8%; in assay [3] (setting [7]), 18.1%. Also, in assay [3] (H69AR cells + 2 uM doxorubicin), the differential viability (reversal) was -8.75% (inactive). In addition, the results for the inhibition in assay [4] and in assay [5] were -6.27% (inactive) and 6.19% (inactive), respectively.
In the case of `CC1CCN(CCC(=O)Nc2ccc(Br)cc2)CC1`, the viability is 88.6% (inactive) in assay [1], 89.2% (inactive) in assay [2], 80.4% in assay [3] (setting [6]) and 89.2% in assay [3] (setting [7]). For the same molecule, the differential viability (reversal) in assay [3] (H69AR cells + 2 uM doxorubicin) was 8.88% (inactive). Besides, the inhibition in assay [4] is -4.47% (inactive); in assay [5] it was 0.32% (inactive).
In the case of `O=C(Cc1ccc(S(=O)(=O)N2CCCC2)s1)Nc1nc2c(s1)CCCC2`, the viability is 66.3% (inactive) in assay [1], 95.7% (inactive) in assay [2], 94.7% in assay [3] (setting [6]) and 95.7% in assay [3] (setting [7]). Also, the differential viability (reversal) in assay [3] (H69AR cells + 2 uM doxorubicin) is 1% (inactive). Moreover, the inhibition in assay [4] is -1.17% (inactive); in assay [5] it was -6.83% (inactive).
